Results from PubChem BioAssay.
Results filed as inconclusive are left out.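 How the source made its calls, unless noted: active means inhibition over a set limit, the all-compound mean plus 3 SD, in both replicate runs; inconclusive means over that limit in just one replicate run; inactive means at or under that limit in both runs.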

What was measured:
[1] = OD615 S. cerevisiae growth inhibition, permissive medium, pilot counter-assay, permissive growth control for S. cerevisiae lifespan shortening project (AID 705;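 active means growth inhibition above 25% in both replicates, a cutoff set 3 SD above the mean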); conditions: OD615, 24 h, at 10 µM, hits give high values
Outline: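 System: S. cerevisiae with engineered DeaD lifespan system. Medium: SC raffinose/galactose permissive medium. Doses: single compound dose of 10 µM, 0.25% DMSO final. Schedule: 24 h exposure, 30 °C. Measured by: OD615 turbidity read. Read-out: growth inhibition.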

[2] = Restrictive medium S. cerevisiae growth inhibition, OD615, pilot screen of yeast lifespan reduction project, restrictive growth control (AID 706;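 active means growth inhibition above a set limit, 3 SD over mean compound inhibition, in both replicates, cut at about 43% in these data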;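 further: modified DeaD lifespan yeast strain shifted to restrictive glucose medium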); conditions: OD615, 48 h, at 10 µM, hits give high values
Outline: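 Assay system – genetically modified Saccharomyces cerevisiae, DeaD replicative lifespan assay strain · Medium – CSMM-D glucose medium · Doses – 10 µM compound, 0.25% DMSO · Times – 4 h pre-incubation, 48 h exposure at 30 °C · Signal – optical density at 615 nm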

[3] = viability gain of MRP-1-high H69AR cells under doxorubicin, pilot screen, MRP-1 activator project, CellTiter-Glo, duplicate (AID 807;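 active means viability increase at or above a cutoff of the median across tested compounds plus 3 SD, cut at about 8.5% in these data, passing the limit was not always enough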;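 further: compound pretreatment 18-22 h then 72 h combined with doxorubicin; 0% = doxorubicin alone and 100% = vehicle without doxorubicin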); conditions: H69AR viability with doxorubicin, CellTiter-Glo luminescence; at 10 µM; hits give high values
[4] = growth suppression of beta-catenin knockout HCT116, pilot screen, human colon tumor cells (AID 823;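 active means cell viability at or below a set limit in both duplicate runs, the limit being the all-compound median minus 4 SD, cut at about 23% in these data, passing the limit was not always enough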;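 further: 0% = wells killed by 20 µM Hyamine and 100% = untreated DMSO cell wells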); conditions: CellTiter-Glo, 60 h, at 10 µM, hits give low values
[5] = growth suppression of PTEN-deleted HCT116, pilot screen, cell-based, HCT116 clonal line, CellTiter-Glo (AID 824;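 active means viability at or below 27.92% in each of two runs, the all-compound median minus 4 SD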;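 further: 0% = 20 µM Hyamine control and 100% = vehicle cell control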); conditions: 60 h, at 10 µM, hits give low values
[6] = inhibitors of the yeast RAM network, pilot screen, dse1pr::URA3 reporter, 5-FOA selection (AID 869);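 further: 0% = DMSO wells with no growth and 100% = 10 µM 1-NA-PP1 with full growth; RAM network block rescues cells from 5-FOA so hits raise OD615 growth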; conditions: S. cerevisiae dse1pr::URA3 5-FOA growth, OD615, 2 d; at 10 µM; hits give high values; strain carries analog-sensitive mutant Cbk1 kinase
[7] = RAM signaling pathway blockade in yeast – S. cerevisiae, Pdr1DBD-CYC8 efflux-inhibited sensitized strain, primary screen (AID 1298;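 active means RAM network inhibition above 8.4% in each of two replicates, 3 SD over the compound average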;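 further: 0% = DMSO untreated cells without growth and 100% = 10 µM 1-NA-PP1 full growth; higher means more yeast growth rescued from 5-FOA killing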); conditions: S. cerevisiae cbk1-as DSE1-URA3 strain, 5-FOA growth OD615, 2 d; at 50 µM; hits give high values

Cc1ccc(C2CC(c3ccc(Cl)cc3)n3nc(N)nc3N2)cc1 (stereo not drawn)
inactive: growth inhibition [1] 1.88% | growth inhibition [2] 7.93% | viability increase [3] -0.27% | viability [4] 93.9% | viability [5] 93.5% | inhibition [6] 1.9% | RAM network inhibition [7] 8.2%

COc1cccc(CN2C(=O)CCC2(C)C(=O)NC2CCCCC2)c1 (stereo not drawn)
inactive: growth inhibition [1] -6.64% | growth inhibition [2] 1.03% | viability increase [3] 0.54% | viability [4] 107% | viability [5] 100% | inhibition [6] -0.375% | RAM network inhibition [7] 0.22%

CCOC(=O)c1[nH]c(=O)[nH]c1CSc1nc(C)cc(C)n1
inactive: growth inhibition [1] -4.23% | growth inhibition [2] 7.25% | viability increase [3] -3.65% | viability [4] 102% | viability [5] 96.9% | inhibition [6] 0.985% | RAM network inhibition [7] 5.37%

O=C(CSCCNS(=O)(=O)c1ccccc1)Nc1ccccc1
inactive: growth inhibition [1] -6.82% | growth inhibition [2] -4.2% | viability increase [3] -2.84% | viability [4] 91% | viability [5] 91.6% | inhibition [6] 1.77% | RAM network inhibition [7] 0.37%

Cc1ccccc1-n1c(SC/C(O)=C(\C#N)c2nc3ccccc3[nH]2)nnc1-c1ccncc1
inactive: growth inhibition [1] 2.37% | growth inhibition [2] 19.1% | viability increase [3] -3.4% | viability [4] 93.5% | viability [5] 81.7% | inhibition [6] 2.92% | RAM network inhibition [7] 2.28%

Cc1cc(C)n(-c2nc3ccccc3nc2N2CCOCC2)n1
inactive: growth inhibition [1] -12.6% | growth inhibition [2] 7.74% | viability increase [3] -1.22% | viability [4] 98% | viability [5] 98.3% | inhibition [6] 2.33% | RAM network inhibition [7] 2.25%

O=C(c1ccc(NC2=NC3CS(=O)(=O)CC3S2)cc1)N1CCN(C(=O)c2ccco2)CC1 (stereo not drawn)
inactive: growth inhibition [1] -12.1% | growth inhibition [2] -8.33% | viability increase [3] 0.69% | viability [4] 104% | viability [5] 98.3% | inhibition [6] 2.96% | RAM network inhibition [7] 4.06%

COc1ccc(OC)c(CN2C(=O)c3ccccc3C2C(=O)NCc2cccnc2)c1 (stereo not drawn)
inactive: growth inhibition [1] -6.83% | growth inhibition [2] 2.58% | viability increase [3] 0.05% | viability [4] 106% | viability [5] 97.6% | inhibition [6] 0.155% | RAM network inhibition [7] 4.09%

COc1ccccc1N1CCN(C(=O)COc2ccc(C)cc2Br)CC1
inactive: growth inhibition [1] -7.34% | growth inhibition [2] -9.51% | viability increase [3] -1.4% | viability [4] 83.5% | viability [5] 72.4% | inhibition [6] -0.16% | RAM network inhibition [7] 2.61%

COc1ccc(OCC(O)CN2CCCCC2)cc1 (stereo not drawn)
inactive: growth inhibition [1] -7.21% | growth inhibition [2] -11.1% | viability increase [3] -1.52% | viability [4] 95% | viability [5] 101% | inhibition [6] 1.59% | RAM network inhibition [7] 0.52%

COCCCN(C(=O)Nc1ccccc1)C(C)c1ccncc1 (stereo not drawn)
inactive: growth inhibition [1] 2.64% | growth inhibition [2] -0.975% | viability increase [3] -1.88% | viability [4] 101% | viability [5] 94.3% | inhibition [6] 1.18% | RAM network inhibition [7] 3.28%

CN1C(=O)NC(c2ccccc2)C2=C1CN(Cc1ccco1)C2=O (stereo not drawn)
inactive: growth inhibition [1] -6.95% | growth inhibition [2] -14.4% | viability increase [3] -2.48% | viability [4] 90.4% | viability [5] 89.7% | inhibition [6] 1.47% | RAM network inhibition [7] 3%

COc1cccc(-c2nc(C(N)=O)c3[nH]c(=O)n(-c4cccc(Cl)c4)c3n2)c1OC
inactive: growth inhibition [1] -21.4% | growth inhibition [2] -28.5% | viability increase [3] -4.45% | viability [4] 75.5% | viability [5] 72.5% | inhibition [6] 4.14% | RAM network inhibition [7] 3.65%

Cc1[nH]nc2c1/C(=N\O)CC(C)(C)C2
inactive: growth inhibition [1] 12.7% | growth inhibition [2] -8.1% | viability increase [3] -2% | viability [4] 94.2% | viability [5] 98.1% | inhibition [6] 1.48% | RAM network inhibition [7] -1.33%

CN(Cc1ccccc1)C(=O)CCS(=O)(=O)c1ccc2c(c1)n(C)c(=O)c(=O)n2C
inactive: growth inhibition [1] -4.66% | growth inhibition [2] -4.58% | viability increase [3] 0.66% | viability [4] 95.7% | viability [5] 100% | inhibition [6] 1.23% | RAM network inhibition [7] 4.6%

CCCOC(=O)C1=C(C)NC2=C(C(=O)CC(C)(C)C2)C1c1ccc(N(C)C)cc1 (stereo not drawn)
inactive: growth inhibition [1] -2.65% | growth inhibition [2] 0.07% | viability increase [3] -2.59% | viability [4] 90.8% | viability [5] 80.9% | inhibition [6] -0.505% | RAM network inhibition [7] 6.21%

N#Cc1nc(COc2ccccc2F)oc1NCc1ccc(F)cc1
inactive: growth inhibition [1] -5.23% | growth inhibition [2] 6.15% | viability increase [3] -4.08% | viability [4] 92.1% | viability [5] 90.7% | inhibition [6] 0.39% | RAM network inhibition [7] 8.3%

S=c1nc(-c2ccccc2)n(CCCn2ccnc2)c2c1CCCC2
inactive: growth inhibition [1] -6.46% | growth inhibition [2] -0.21% | viability increase [3] 0.85% | viability [4] 102% | viability [5] 95.6% | inhibition [6] 2.03% | RAM network inhibition [7] -0.69%

COc1ccccc1NC(=O)NCCN1C(=O)C2C3C=CC(C3)C2C1=O (stereo not drawn)
inactive: growth inhibition [1] -16.2% | growth inhibition [2] -7.88% | viability increase [3] -0.36% | viability [4] 106% | viability [5] 105% | inhibition [6] 1.71% | RAM network inhibition [7] 5.38%

Cc1noc(C(=O)NCc2ccco2)c1Cl
inactive: growth inhibition [1] -10.3% | growth inhibition [2] -34.1% | viability increase [3] -3.01% | viability [4] 102% | viability [5] 101% | inhibition [6] 1.78% | RAM network inhibition [7] 2.4%

COc1ccc(N2CCN(c3nc4c(c(=O)[nH]c(=O)n4C)n3Cc3ccccc3Cl)CC2)cc1
inactive: growth inhibition [1] 4.9% | growth inhibition [2] -2.96% | viability increase [3] -2.71% | viability [4] 84.6% | viability [5] 75.3% | inhibition [6] 2.07% | RAM network inhibition [7] -1.3%

COc1ccc(N2C(=O)C3CCCN3C2c2ccc(Cl)cc2)cc1 (stereo not drawn)
inactive: growth inhibition [1] -6.21% | growth inhibition [2] -6.83% | viability increase [3] -2.6% | viability [4] 101% | viability [5] 95.5% | inhibition [6] 1.7% | RAM network inhibition [7] 2.27%

Cn1c(SCC(=O)Nc2cc(=O)n(C)c(=O)n2C)nnc1C12CC3CC(CC(C3)C1)C2
inactive: growth inhibition [1] 2.36% | growth inhibition [2] 12.8% | viability increase [3] -4.43% | viability [4] 88.8% | viability [5] 92.7% | inhibition [6] 2.03% | RAM network inhibition [7] 3.38%

CCCC(=O)Nc1ccccc1-c1nnc(SC)[nH]c1=O
inactive: growth inhibition [1] -10.4% | growth inhibition [2] 1.72% | viability increase [3] -2.76% | viability [4] 113% | viability [5] 99.3% | inhibition [6] 1.06% | RAM network inhibition [7] 1.27%
